Measured values taken from the EternaBench riboswitch data.

Tested on: MS2 coat protein
Test: apparent Kd, MS2 coat protein; higher = weaker binding; RNA-MaP array; FMN 200 µM where present
In short: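 Designs were transcribed by stalled E. coli RNA polymerase on Illumina sequencing-chip clusters. They were titrated with SNAP-549-labelled MS2 coat protein from 0.7 or 1.5 nM, doubling to 3 µM, in 100 mM Tris-HCl pH 7.5, 80 mM KCl, 4 mM MgCl2, BSA, DTT, yeast tRNA and Tween-20, without and then with constant ligand. The apparent Kd is the median of filtered per-cluster fits after normalisation of green signal to red-channel RNA signal and control-cluster median Fmax.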

[1] = designed as: OFF switch for flavin mononucleotide, no ligand
[2] = ligand present: flavin mononucleotide, designed as: OFF switch for flavin mononucleotide
[3] = designed as: ON switch for flavin mononucleotide, no ligand
[4] = ligand present: flavin mononucleotide, designed as: ON switch for flavin mononucleotide

Row | Sequence | apparent Kd [1] [nM] | apparent Kd [2] [nM] | apparent Kd [3] [nM] | apparent Kd [4] [nM]
1 | GAUCUGGCAGGAUAUACAUGAGGAUCACCCAUGUGCGAGCUAGCGAAAGCUAGCUCAGGUAGAAGGGUCAGAUC | 12.7 | 15.5 |  | 
2 | AGCUACGUUUCGUAGCAGCUAGGUGAGGAUAUUCAAUUUUUCACAUGAGGAUCACCCAUGUAUGAAAAGAAGGCGCCUAGAAAG |  |  | 4.45 | 4.04
3 | AUUAUUAAAGUGAGGAUAUCUAGAGCUUCGGCUCUAGAGAAGGCACAUGAGGAUCACCCAUGUCUCAAUUAUUA | 18.5 | 59.4 |  | 
4 | GAGUACUGAGGAUAUACAUGAGGAUCACCCAUGUGUUCCAACUAGGAAUCUAGAAUAUGUAGAAGGCAGUACUG | 223 | 211 |  | 
5 | AGGUUUGGAGAGAAGGGCUAAUGGGUUUCGUUUGAGGUAUUCGCAACAUGAGGAUCACCCAUGUAGCAGGAUAUCUCAAAACUA | 4.88 | 7.95 |  | 
6 | AAUCGAUCAACAGGAUAUGCGCAAUGAUCUGAACAUGAGGAUCACCCAUGUGCAGAAGGGUUGGUCAUCUUUUGGGACGAGACA | 101 | 311 |  | 
7 | UCAGUAGAGUCAGGAUAUACGAAAGUAGAUCCUUACAUGAGGAUCACCCAUGUAGAAGGGACUCUACUGUAAGUCGGAAACGAC | 14.1 | 69.1 |  | 
8 | GCCACAAGGGCAGGAUAUGAACUUAAUGGCAGUUUAGAAGGGUCACUCGUGGGUUAAAAUCACAUGAGGAUCACCCAUGUAUAG |  |  | 664 | 84.7
9 | CUGAGCAAUGUAGGAUAUCGACUGGAUAACAGUCGAGAAGGACAUGAGGAUCACCCAUGUAAAUGAGUGAAUAAUAAAGCUCAG | 1070 | 331 |  | 
10 | AUGUAGGUAGGAUAUGCAUAGAUAUACAUUCAUGUGGAUUUACAUGAGGAUCACCCAUGUAGAAGGACCUAAAA | 34.1 | 107 |  | 
11 | CCUCUACAUGAGGAUCACCCAUGUGAGGAUAUCUCGGAGCAGCCACUUAAAGCACUCCAGAGAAGGCACGUGUA | 15.3 | 22.8 |  | 
12 | GACAGUGCAAUAAUAAUAAGAUCUACAUGAGGAUCACCCAUGUAGGAUAUCGUCAGGAAUACUGACGAGAAGGACAUAGCACUG | 13.1 | 15 |  | 
13 | GCUGGACAUGAGGAUCACCCAUGUGAGGAUAUCGGCUGGUACGUGUUGGCUGGCAUCUCGAGAAGGCACAUAGU | 32.8 | 42.4 |  | 
14 | ACAUACAUUCGAGGAUAUCGGUGAUUAAUUUUACGAGAAGGCGAUAUAAGAUUUAAUAUUUUAGACAUGAGGAUCACCCAUGUA |  |  | 27.6 | 22.7
15 | CAUGACGAAGGAUAUACAUGAGGAUCACCCAUGUGGUCAUGGAAGUACGUGUUCUCGCGUAGAAGGUUGUAAAA | 12.9 | 13.6 |  | 
16 | AGCAGACGAGGAUAUGAUAAAGAUCACAUGAGGAUCACCCAUGUAGCGUCGAUAGACGCAUCAGAAGGCGUCUGCU | 16.1 | 16.5 |  | 
17 | GAGUGGCGAUUAGGAUAUACAGUGAUAAUGAUAGUAGAAGGAAUUGACAUGAGGAUCACCCAUGUAGGACUAAUCCAGAGAGAG |  |  | 96.1 | 84.9
18 | GCAGGAUAAGUCAGGAUAUACCUAUGGAUACAUAGGUAGAAGGGACAUGAGGAUCACCCAUGUGCCUCGCCUGC | 14.5 | 37.4 |  | 
19 | CGGUGACGUGUAGGAUAUGGAGGUGGGUUUUGGCCAGAAGGACAUGAGGAUCACCCAUGUGGUAGAGGGUUGGCGGCUGCCCGU | 19.7 | 18.9 |  | 
20 | GCUGCUCAUGAGAAGGCGAUCAUGAAACAUGAUCGAGGAUAUCAUGUAAACAUGAGGAUCACCCAUGUAUGGGUAUUAUGCAGC |  |  | 117 | 40.5
21 | CCCACGUCAGGAUAUCCAAAGGUCCGAAAUAACGGUACUUUGGAGAAGGGACAUGAGGAUCACCCAUGUCCUCG | 18.9 | 28.8 |  | 
22 | GGAGCCGGUACUGAGGAUAUUCAUAUUAAAACAUGAGGAUCACCCAUGUAGGCCAGAAGGCCUUGGGAGAAGGCAGGCCAGCUCG |  |  | 378 | 31.4
23 | CGUCGAAAGGCGGGUCCAUCACCACAUGAGGAUCACCCAUGUAAGGAUAUCGGACUCAGAAAGAGCGAGAAGGUACAUAGUUAA | 6.01 | 6.53 |  | 
24 | CCACCUCCUGAGGAUAUUGCAUCACCCGACUGAUAAGAAGGCAGAACAUGAGGAUCACCCAUGUGGGUACUCCC | 82.5 | 77.2 |  | 
25 | AUCGGCCCGUAGAAGGGUGACAUGAGGAUCACCCAUGUGCCGCGUGCAUUUAUGCCUCCGCGGCCACAGGAUAUACGGAGUUGA |  |  | 61 | 50
26 | GCUUGUGAAGGAUAUACUGGAGGCGUGCGAUAGAAGCACGCACAUGAGGAUCACCCAUGUAGAAGGUCAGGCGU | 36.9 | 44.5 |  | 
27 | CACGAGUGAGGAUAUAGAGAGGUGAGGCUGAAGUCGCAUAUCUAGAAGGCACAUGAGGAUCACCCAUGUCCCUC | 481 | 503 |  | 
28 | AACAUCCAAGCGCCCGGGUGGAGGAGAAGGCGGACAUGAGGAUCACCCAUGUGCAGCCACAAGUCCGAGGAUAUCCUUUGUGUU | 10.6 | 20.2 |  | 

Row | Sequence | apparent Kd [1] [nM] | apparent Kd [2] [nM] | apparent Kd [3] [nM] | apparent Kd [4] [nM]
29 | CAAUUGGCACAGAAGGGUGACAUGAGGAUCACCCAUGUAGCGUGGCACUCAGGAGGAACCACGCCACAGGAUAUGUGCCGGCAC |  |  | 88.5 | 86.8
30 | AAAAAGUGAGGAUAUACAUGAGAAAAAAAAAUGUAAAAAAAACAUGAGGAUCACCCAUGUAGAAGGCACAAAAA | 49.7 | 82.7 |  | 
31 | UGGUUGGGAGGAUAUCCAAUAUAUGACAUGAGGAUCACCCAUGUUUCCACUCGUACCUCCGGAGAAGGCCCUUCCC | 21.7 | 20.7 |  | 
32 | UCCUCACAUGAGGAUCACCCAUGUCAGGAUAUCUGCGAGCAUUGGCCAAGGCCGCUCAGGAGAAGGGACGUCAA | 17.1 | 27.4 |  | 
33 | GGUAGGUUCACAGGAUAUGCUAUCCUUUGGGUAGCAGAAGGGUGAUAACAUGAGGAUCACCCAUGUCCUACCGGGCGUGAGCCC |  |  | 1120 | 113
34 | GUUAAUUAGUGAGGAUAUACAGUAUUUAAUACUGUAGAAGGCACAAUCCUCAAGACAUGAGGAUCACCCAUGUGAUAAUAAGCU | 35.4 | 139 |  | 
35 | GUCAGCUCCUGAGGAUAUACAACACUGCUUCGGCAGUGUAUUAAGAUCACAUGAGGAUCACCCAUGUAGAAGGCACGAGCUGAU | 12.1 | 156 |  | 
36 | GUGGUCAGACAUGAGGAUCACCCAUGUGGAAUAAAUAAGGAGAAGGAUAUGCAAUAUAGGAUAUAGCAGAAGGUCUGGUUGGUG |  |  | 80.1 | 92.7
37 | UUUAGUUCAGGAUAUGUAGAUUUUAACAUGAGGAUCACCCAUGUAGAUCCUGAAUUAACUACAGAAGGGAACAUUA | 21.3 | 75.4 |  | 
38 | UCAGGCUUCGAGAAGGACAUGAGGAUCACCCAUGUGCGUGUGAAGCAGCCAAAAGGCUGCAUCAUGUAGGAUAUCGGAGUCUGC | 81.8 | 552 |  | 
39 | GGGUACAUCGCAGGAUAUCAUGUAAAUACAUGAGGAUCACCCAUGUCGAUGGAGACAUCGGAGAUUGAGAAGGCCGAUGUACCG |  |  | 622 | 322
40 | CGUGACUCAGGAUAUCUAUAGUAUCACAUGAGGAUCACCCAUGUCCAGCGAAAGCUGGAGGGAGAAGGGAGUCACG | 266 | 53.9 |  | 
41 | CUAUUGGCAGGAUAUGCUUUUUUUGACAUGAGGAUCACCCAUGUGAUGCAUUUUGGGUUUGCAGAAGGGCCUGAGU | 74.3 | 75.1 |  | 
42 | UACAUUACUGAGAAGGGAUACAUAUAAUUUUAGUCAGGAUAUCGAUACAGUGCAGCAUGAGGACAUGAGGAUCACCCAUGUAUU |  |  | 24.4 | 19.5
43 | AGUCCUGACGUCAGGAUAUCCGGCCAAUAGGCCAAGGAGAAGGGACAUGAGGAUCACCCAUGUGCUUGGGUCCG | 23.2 | 40.2 |  | 
44 | AGAUAUAACUCAGGAUAUCAGCAUGGGUAGAUUACAUGAGGAUCACCCAUGUGCAUGUCCCGGCAUGAGAAGGGAGUAACGCAA |  |  | 81.8 | 27.4
45 | GCACAUGGCAUAGGAUAUAGAACUAUACUUUAUAUAGGUAGUUACACUUAACUAGAAGGAUGAUACAUGAGGAUCACCCAUGUA |  |  | 16.8 | 14.5
46 | AACCUAUUACAGAAGGCCAGCUACAUGAGGAUCACCCAUGUCGAGUCAUGGAGGAUAUGUAGUAAUUUACUCACAGAUGAGUGA |  |  | 22.9 | 5.07
47 | AGCUGUGGCCGAGGAUAUCUACCUUCAAUAACCGAAAUAUAAUCGGACAUGAGGAUCACCCAUGUAGAGAAGGCGGUCUCAGCA | 14.8 | 96.2 |  | 
48 | AAGAAGUGAGGAUAUGCUGCUCGUCACUUGCGUGAUGAGUAGCAGAAGGCACAUGAGGAUCACCCAUGUGGAAA | 31.3 | 43.1 |  | 
49 | GGCCCGUAAGGAUAUAAUGCUCAGGUGAAAACCGAGCUCCGUUAGAAGGUACAUGAGGAUCACCCAUGUGAUCG | 107 | 124 |  | 
50 | GAUUAACAUGAGGAUCACCCAUGUGAGGAUAUUGACUUGCUCACUUUCCCAUUCGAGUCGAGAAGGCGCAUCUU | 28.7 | 29 |  | 
51 | AGGUGACAUGAGGAUCACCCAUGUUGCAUAAAACAAGGAUAUGGGUGGCGGGAUCGCCAAUCAGAAGGUGUUCCGA |  |  | 44.1 | 36.9
52 | UACCUGAGGCAAAGCUUUAGGUAUACAUGAGGAUCACCCAUGUAGGAUAUGGUAGGCUUUGCUUACCAGAAGGACAUGUAAAUU | 20.5 | 67.8 |  | 
53 | AAGGCAAUGUCAUGCCCACCGGACAGAAGGCAAUGUGGGCAGCCCGACAUGAGGAUCACCCAUGUUGAGGAUAUGUCCCGUCCU | 2.72 | 2.85 |  | 
54 | CGUCGGUGGCAGAAGGGACAGAGAUCCUCGCUGCCGGAUCGUCUUGCACAUGAGGAUCACCCAUGUCAGGAUAUGCCCAAGCGG | 5.35 | 5.15 |  | 
55 | UUGGUUGUCGUAGGAUAUGUAGGAUAUUCCUACAUGAGGAUCACCCAUGUUCGCAUGGAAGAAGGACAGAAGGACGAUGACCAG |  |  | 1240 | 9.67
